ChEMBL document CHEMBL1134271 (J Med Chem, 2001)

Assays:
Endothelin-1 receptor [1] = molecular target: T1, Endothelin-1 receptor (Rattus norvegicus, UniProt P26684); assay: Binding affinity against endothelin A receptor in MMQ cells in rat; type: cell-based
T1 sequence (P26684 whole entry): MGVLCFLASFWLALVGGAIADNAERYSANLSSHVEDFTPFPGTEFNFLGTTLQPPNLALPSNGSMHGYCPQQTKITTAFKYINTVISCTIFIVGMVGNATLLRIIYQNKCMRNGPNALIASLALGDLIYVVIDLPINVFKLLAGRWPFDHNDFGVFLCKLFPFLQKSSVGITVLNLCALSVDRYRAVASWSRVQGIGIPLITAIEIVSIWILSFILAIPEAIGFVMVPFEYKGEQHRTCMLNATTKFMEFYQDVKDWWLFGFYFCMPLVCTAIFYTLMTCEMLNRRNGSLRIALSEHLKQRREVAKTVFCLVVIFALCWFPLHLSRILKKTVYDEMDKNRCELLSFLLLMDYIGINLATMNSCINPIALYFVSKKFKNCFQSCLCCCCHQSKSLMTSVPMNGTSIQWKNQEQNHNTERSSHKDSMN

[2] = Compound was evaluated for pharmacokinetic data, area under curve (AUC); type: ADME
How it was run: (§1)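 Rats (n = 3) were given 10 mg/kg by oral gavage. Plasma drug concentration was followed over time and compared with the intravenous time course. Oral half-life, Cmax, AUC and oral bioavailability were derived from these profiles.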

[3] = (§2) Compound was evaluated for bioavailability; type: ADME, organism-based; settings: eutheria, in vivo
How it was run: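 Rats received the drug by intravenous injection (5 mg/kg) and by oral gavage (10 mg/kg), three rats per route. Plasma drug levels were followed over time. Oral bioavailability (F) was derived by comparing plasma exposure after oral dosing with that after iv dosing.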

[4] = Compound was evaluated for pharmacokinetic data, Cmax; type: ADME, organism-based; settings: in vivo; how it was run: as §1
[5] = molecular target: T2, Endothelin receptor type B (Homo sapiens, UniProt P24530); assay: Binding affinity against human endothelin B receptor in CHO cells; type: cell-based
T2 sequence (P24530 whole entry): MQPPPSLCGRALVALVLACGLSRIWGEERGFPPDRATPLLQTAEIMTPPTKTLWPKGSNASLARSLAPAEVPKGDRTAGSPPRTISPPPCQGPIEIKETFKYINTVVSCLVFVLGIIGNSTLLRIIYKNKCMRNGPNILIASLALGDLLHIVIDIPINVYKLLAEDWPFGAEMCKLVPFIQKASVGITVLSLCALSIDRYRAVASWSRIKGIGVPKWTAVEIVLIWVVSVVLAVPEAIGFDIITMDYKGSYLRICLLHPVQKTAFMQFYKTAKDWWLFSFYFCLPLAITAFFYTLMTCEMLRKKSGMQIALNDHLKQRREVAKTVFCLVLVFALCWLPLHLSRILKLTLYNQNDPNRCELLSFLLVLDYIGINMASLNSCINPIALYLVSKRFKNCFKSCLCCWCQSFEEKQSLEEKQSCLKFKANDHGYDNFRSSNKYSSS
How it was run: (§3)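 Human ET-A and ET-B receptors expressed in CHO cells, run as a second binding assay alongside the rat/porcine screen. IC50 was derived from radioligand displacement: [125I]ET-1 for ET-A and [125I]ET-3 for ET-B.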

[6] = Compound was evaluated for half life period when administered orally; type: ADME, organism-based; settings: in vivo, po; how it was run: as §1
[7] = Compound was evaluated for half-life period when administered intravenously; type: ADME, organism-based; settings: in vivo, iv
How it was run: (§4)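 Rats were dosed by intravenous injection at 5 mg/kg. Plasma drug levels were followed over time, and half-life was derived from the iv time course.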

[8] = as §2; type: ADME, organism-based; settings: eutheria, in vivo; how it was run: as §1; remark: listed apart in the source
Endothelin-1 receptor [9] = molecular target: T3, Endothelin-1 receptor (Homo sapiens, UniProt P25101); assay: Binding affinity against human Endothelin A receptor; how it was run: as §3
T3 sequence (P25101 whole entry): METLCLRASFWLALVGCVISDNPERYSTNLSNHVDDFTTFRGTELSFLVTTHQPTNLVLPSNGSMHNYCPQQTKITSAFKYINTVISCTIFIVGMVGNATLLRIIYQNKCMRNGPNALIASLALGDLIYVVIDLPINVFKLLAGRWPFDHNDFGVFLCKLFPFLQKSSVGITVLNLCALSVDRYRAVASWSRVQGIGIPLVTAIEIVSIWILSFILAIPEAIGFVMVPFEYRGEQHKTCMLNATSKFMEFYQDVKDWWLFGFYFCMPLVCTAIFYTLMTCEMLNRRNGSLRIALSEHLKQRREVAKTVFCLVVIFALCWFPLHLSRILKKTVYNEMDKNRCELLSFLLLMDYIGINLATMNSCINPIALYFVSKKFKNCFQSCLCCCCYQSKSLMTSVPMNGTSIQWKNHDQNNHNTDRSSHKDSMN

[10] = Compound was evaluated for half life period when administered intravenously; type: ADME, organism-based; settings: in vivo, iv; how it was run: as §4

With `CCCCN(CCCC)C(=O)CN1C[C@H](c2ccc3c(c2)OCO3)[C@@H](C(=O)O)[C@@H]1c1ccc(C(F)(F)F)cc1` the IC50 (Endothelin-1 receptor [1]) was 3.28 nM.

For `CCCCN(CCCC)C(=O)CN1C[C@H](c2cc(OC)c3c(c2)OCO3)[C@@H](C(=O)O)[C@@H]1CC(C)(C)CCC` [ABT-546], the AUC [2] was 3.27 µg·h/mL and the bioavailability [3] was 47.7%.

With `CCCCN(CCCC)C(=O)CN1C[C@H](c2ccc3c(c2)OCO3)[C@@H](C(=O)O)[C@@H]1c1ccc(OC)c(F)c1` the IC50 (Endothelin-1 receptor [1]) was 0.07 nM.

Compound `CCCCN(CCCC)C(=O)CN1C[C@H](c2ccc3c(c2)OCCO3)[C@@H](C(=O)O)[C@@H]1c1ccc(CC)cc1` has an IC50 (Endothelin-1 receptor [1]) of 5.2 nM.

In the case of `CCCCN(CCCC)C(=O)CN1C[C@H](c2ccc3c(c2)OCC3)[C@@H](C(=O)O)[C@@H]1c1ccc(OC)cc1`, the IC50 (Endothelin-1 receptor [1]) is reported as 1.2 nM.

Compound `CCCCN(CCCC)C(=O)CN1C[C@H](c2ccc3c(c2)OCO3)[C@@H](C(=O)O)[C@@H]1c1ccc(C)cc1` has an IC50 (Endothelin-1 receptor [1]) of 0.12 nM.

`CCCCN(CCCC)C(=O)CN1C[C@H](c2ccc3c(c2)CCO3)[C@@H](C(=O)O)[C@@H]1c1ccc(C)c(F)c1` (stereo in doubt; 8a) gave a Cmax [4] of 1.84 µg/mL, an IC50 [5] of 6200 nM and an AUC [2] of 12.5 µg·h/mL. For the same compound, the T1/2 [6] was 4.7 h, the half-life [7] was 2.1 h and the bioavailability [8] was 71.7%. For the same compound, the Ki (Endothelin-1 receptor [9]) was 0.039 nM.

Work on `CCCCN(CCCC)C(=O)CN1C[C@H](c2ccc3c(c2)OCCO3)[C@@H](C(=O)O)[C@@H]1c1ccc(OC)cc1` yielded an IC50 (Endothelin-1 receptor [1]) of 0.85 nM.

With `CCCCN(CCCC)C(=O)CN1C[C@H](c2ccc3c(c2)CCO3)[C@@H](C(=O)O)[C@@H]1c1ccc(CC)c(F)c1` the IC50 [5] was 3050 nM.

For `CCCCN(CCCC)C(=O)CN1C[C@H](c2ccc3c(c2)OCO3)[C@@H](C(=O)O)[C@@H]1c1ccc(CC)cc1`, the IC50 (Endothelin-1 receptor [1]) was 0.17 nM.

For `CCCCN(CCCC)C(=O)CN1C[C@H](c2ccc3c(c2)CCO3)[C@@H](C(=O)O)[C@@H]1c1ccc(C)c(F)c1` (stereo in doubt; 8), the Cmax ([4]; read-out: Cmax) was 0.93 µg/mL, the IC50 [5] was 4400 nM and the AUC [2] was 9.4 µg·h/mL. For the same compound, the half-life [6] was 5.8 h, the half-life [10] was 4.7 h and the bioavailability ([8]; read-out: Bioavailability) was 65.6%.

With `CCCCN(CCCC)C(=O)CN1C[C@H](c2ccc3c(c2)CCO3)[C@@H](C(=O)O)[C@@H]1c1ccc(C)cc1` the IC50 (Endothelin-1 receptor [1]) was 0.78 nM.

Compound `CCCCN(CCCC)C(=O)CN1C[C@H](c2ccc3c(c2)OCCO3)[C@@H](C(=O)O)[C@@H]1c1ccc(CC)c(F)c1` has an IC50 [5] of 950 nM.

For `CCCCN(CCCC)C(=O)CN1C[C@H](c2ccc3c(c2)OCO3)[C@@H](C(=O)O)[C@@H]1c1ccc(F)c(F)c1`, the IC50 (Endothelin-1 receptor [1]) was 1.38 nM.

Work on `CCCCN(CCCC)C(=O)CN1C[C@H](c2ccc3c(c2)OCO3)[C@@H](C(=O)O)[C@@H]1c1ccc(OC)c(OC)c1` yielded an IC50 (Endothelin-1 receptor [1]) of 0.11 nM.

With `CCCCN(CCCC)C(=O)CN1C[C@H](c2ccc3c(c2)CCO3)[C@@H](C(=O)O)[C@@H]1c1ccc(CC)cc1` the IC50 (Endothelin-1 receptor [1]) was 0.92 nM.

Compound `CCCCN(CCCC)C(=O)CN1C[C@H](c2ccc3occc3c2)[C@@H](C(=O)O)[C@@H]1c1ccc(OC)cc1` has an IC50 (Endothelin-1 receptor [1]) of 0.48 nM.

Compound `CCCCN(CCCC)C(=O)CN1C[C@H](c2ccc3c(c2)OCO3)[C@@H](C(=O)O)[C@@H]1c1ccc(CCC)cc1` has an IC50 (Endothelin-1 receptor [1]) of 1.06 nM.

For `CCCCN(CCCC)C(=O)CN1C[C@H](c2ccc3c(c2)OCO3)[C@@H](C(=O)O)[C@@H]1c1ccc(OC)cc1`, the Cmax ([4]; read-out: Cmax) was 3.44 µg/mL, the AUC [2] was 7.36 µg·h/mL and the half-life [6] was 6.2 h. The bioavailability ([8]; read-out: Bioavailability) was 60.2%.
